Source: ChEMBL document CHEMBL4304743, “Discovery of ( E)- N1-(3-Fluorophenyl)- N3-(3-(2-(pyridin-2-yl)vinyl)-1 H-indazol-6-yl)malonamide (CHMFL-KIT-033) as a Novel c-KIT T670I Mutant Selective Kinase Inhibitor for Gastrointestinal Stromal Tumors (GISTs)” (J Med Chem, 2019)
Activity calls are given as the source filed them. The rule behind the calls is not given here.

Key:
[1] = Antiproliferative activity in mouse BAF3 cells after 72 hrs by CCK8 assay; assay type: cell-based
Summary of the method: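 IL-3-independent BaF3 cells carrying tel-c-KIT constructs, grown in RPMI 1640 with 10% FBS. Cells at 1.5-5 × 10^4 cells/mL mixed directly with serial compound dilutions, 72 h at 37 °C, 5% CO2. CCK-8 read-out at 450 nm, normalized to DMSO; GI50 by curve fitting.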

[2] = tested on: Mast/stem cell growth factor receptor Kit (Homo sapiens), P10721 [V559G]; assay: Inhibition of TEL fused c-KIT V559G mutant (unknown origin) transfected in mouse BAF3 cells assessed as growth inhibition after 72 hrs by CCK8 assay; assay type: cell-based
Sequence of Mast/stem cell growth factor receptor Kit (Homo sapiens), P10721 [V559G] (P10721 whole entry V559G, the tested form may be a part): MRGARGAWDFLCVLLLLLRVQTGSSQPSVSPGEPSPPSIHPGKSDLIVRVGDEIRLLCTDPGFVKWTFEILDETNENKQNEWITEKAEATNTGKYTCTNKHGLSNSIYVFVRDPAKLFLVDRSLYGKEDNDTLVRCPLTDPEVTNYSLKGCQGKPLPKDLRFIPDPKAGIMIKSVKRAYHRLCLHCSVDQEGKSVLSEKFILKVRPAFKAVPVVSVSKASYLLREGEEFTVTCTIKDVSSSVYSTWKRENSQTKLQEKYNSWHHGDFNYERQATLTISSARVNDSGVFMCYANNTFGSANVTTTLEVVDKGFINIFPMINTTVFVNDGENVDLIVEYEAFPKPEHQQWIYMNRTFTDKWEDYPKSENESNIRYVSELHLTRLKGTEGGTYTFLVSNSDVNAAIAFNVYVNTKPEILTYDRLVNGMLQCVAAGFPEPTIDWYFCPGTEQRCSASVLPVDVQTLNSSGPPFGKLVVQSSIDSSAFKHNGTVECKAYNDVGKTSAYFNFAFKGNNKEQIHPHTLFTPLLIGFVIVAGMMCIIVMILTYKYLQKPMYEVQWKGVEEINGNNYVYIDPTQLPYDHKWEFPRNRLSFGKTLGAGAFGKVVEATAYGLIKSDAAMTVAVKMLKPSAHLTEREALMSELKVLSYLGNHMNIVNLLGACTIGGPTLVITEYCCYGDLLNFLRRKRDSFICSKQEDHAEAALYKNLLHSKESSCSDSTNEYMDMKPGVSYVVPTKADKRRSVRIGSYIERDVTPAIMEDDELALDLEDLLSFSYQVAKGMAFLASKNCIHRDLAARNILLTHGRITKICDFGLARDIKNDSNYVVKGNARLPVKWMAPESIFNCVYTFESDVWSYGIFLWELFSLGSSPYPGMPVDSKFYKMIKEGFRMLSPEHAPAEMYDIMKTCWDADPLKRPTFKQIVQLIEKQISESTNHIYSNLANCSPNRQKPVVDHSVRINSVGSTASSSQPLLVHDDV
Summary of the method: (§1)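 Tel-c-KIT-transformed BaF3 lines (IL-3 independent) kept in RPMI 1640 with 10% FBS, 2% L-glutamine and pen/strep. Cells at 1.5 to 5 × 10^4 cells/mL mixed with graded compound and incubated 72 h at 37 °C, 5% CO2. Viability by CCK-8 absorbance at 450 nm, normalized to DMSO. GI50 from dose–response fit.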

[3] = tested on: Mast/stem cell growth factor receptor Kit (Homo sapiens), P10721 [V559D,V654A]; assay: Inhibition of TEL fused c-KIT V654A/V559D double mutant (unknown origin) transfected in mouse BAF3 cells assessed as growth inhibition after 72 hrs by CCK8 assay; assay type: cell-based; summary of the method: as §1
Sequence of Mast/stem cell growth factor receptor Kit (Homo sapiens), P10721 [V559D,V654A] (P10721 whole entry V559D/V654A, the tested form may be a part): as the sequence (P10721 whole entry V559G, the tested form may be a part) above, with G559D, V654A counted along it

[4] = tested on: Mast/stem cell growth factor receptor Kit (Homo sapiens), P10721 [A829P]; assay: Inhibition of TEL fused c-KIT A829P mutant (unknown origin) transfected in mouse BAF3 cells assessed as growth inhibition after 72 hrs by CCK8 assay; assay type: cell-based; summary of the method: as §1
Sequence of Mast/stem cell growth factor receptor Kit (Homo sapiens), P10721 [A829P] (P10721 whole entry A829P, the tested form may be a part): as the sequence (P10721 whole entry V559G, the tested form may be a part) above, with G559V, A829P counted along it

[5] = target: T1, Mast/stem cell growth factor receptor Kit (Homo sapiens, UniProt P10721); assay: Inhibition of wild-type His-tagged c-KIT (unknown origin) expressed in baculovirus infected sf9 cells pre-incubated for 60 mins followed by ATP addition and measured after 1 hr by Z-LYTE assay
T1 sequence (P10721 whole entry): as the sequence (P10721 whole entry V559G, the tested form may be a part) above, with G559V counted along it

[6] = target: T1, Mast/stem cell growth factor receptor Kit; assay: Inhibition of wild type c-KIT phosphorylation at Y719 residue in human COLO320DM cells after 2 hrs by Western blot analysis; assay type: cell-based
[7] = target: T1, Mast/stem cell growth factor receptor Kit; assay: Inhibition of wild type c-KIT phosphorylation at Y823 residue in human COLO320DM cells after 2 hrs by Western blot analysis; assay type: cell-based
[8] = target: Serine/threonine-protein kinase Nek1 (Homo sapiens, UniProt Q96PY6); assay: Inhibition of wild-type human partial length NEK1 (M1 to K278 residues) expressed in bacterial expression system after 1 hr by Z-LYTE assay
Sequence of Serine/threonine-protein kinase Nek1 (Q96PY6 whole entry, the tested form may be a part): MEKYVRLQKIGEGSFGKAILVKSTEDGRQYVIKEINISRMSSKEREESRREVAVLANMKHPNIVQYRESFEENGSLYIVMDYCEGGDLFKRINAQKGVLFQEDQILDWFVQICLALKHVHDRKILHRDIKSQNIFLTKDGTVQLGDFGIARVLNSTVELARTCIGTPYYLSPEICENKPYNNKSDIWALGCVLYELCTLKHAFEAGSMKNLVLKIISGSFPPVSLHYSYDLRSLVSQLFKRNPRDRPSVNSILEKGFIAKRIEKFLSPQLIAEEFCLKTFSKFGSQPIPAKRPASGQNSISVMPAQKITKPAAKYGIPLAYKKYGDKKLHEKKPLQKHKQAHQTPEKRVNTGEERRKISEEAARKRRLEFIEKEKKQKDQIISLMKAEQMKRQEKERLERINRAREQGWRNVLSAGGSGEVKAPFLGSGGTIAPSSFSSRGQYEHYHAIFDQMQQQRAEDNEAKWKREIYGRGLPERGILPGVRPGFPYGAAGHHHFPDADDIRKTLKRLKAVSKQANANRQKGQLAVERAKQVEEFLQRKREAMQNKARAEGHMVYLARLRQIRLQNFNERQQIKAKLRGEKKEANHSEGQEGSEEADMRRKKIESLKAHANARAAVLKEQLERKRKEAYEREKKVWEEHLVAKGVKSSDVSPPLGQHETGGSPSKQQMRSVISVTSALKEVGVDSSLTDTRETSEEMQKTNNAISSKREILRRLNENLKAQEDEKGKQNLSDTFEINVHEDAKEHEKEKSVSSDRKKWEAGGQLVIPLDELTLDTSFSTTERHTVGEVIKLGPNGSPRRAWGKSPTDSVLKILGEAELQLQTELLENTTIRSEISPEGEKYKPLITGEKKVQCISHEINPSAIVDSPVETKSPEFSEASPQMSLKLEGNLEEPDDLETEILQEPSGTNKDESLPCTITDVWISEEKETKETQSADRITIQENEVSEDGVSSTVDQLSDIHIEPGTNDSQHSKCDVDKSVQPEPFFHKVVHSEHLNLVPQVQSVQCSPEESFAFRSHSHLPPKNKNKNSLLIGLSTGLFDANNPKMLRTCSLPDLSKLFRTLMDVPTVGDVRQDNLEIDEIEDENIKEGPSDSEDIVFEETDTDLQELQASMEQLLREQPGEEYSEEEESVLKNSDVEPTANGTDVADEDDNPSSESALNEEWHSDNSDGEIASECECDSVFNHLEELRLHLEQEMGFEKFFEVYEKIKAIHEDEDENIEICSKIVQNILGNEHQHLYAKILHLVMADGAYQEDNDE

[9] = target: Serine/threonine-protein kinase pim-3 (Homo sapiens, UniProt Q86V86); assay: Inhibition of wild-type human partial length PIM3 (G16 to A317 residues) expressed in bacterial expression system after 1 hr by Z-LYTE assay
[10] = target: Serine/threonine-protein kinase 25 (Homo sapiens, UniProt O00506); assay: Inhibition of wild-type human partial length STK25 (V14 to H295 residues) expressed in bacterial expression system after 1 hr by Z-LYTE assay
Sequence of Serine/threonine-protein kinase 25 (O00506 whole entry, the tested form may be a part): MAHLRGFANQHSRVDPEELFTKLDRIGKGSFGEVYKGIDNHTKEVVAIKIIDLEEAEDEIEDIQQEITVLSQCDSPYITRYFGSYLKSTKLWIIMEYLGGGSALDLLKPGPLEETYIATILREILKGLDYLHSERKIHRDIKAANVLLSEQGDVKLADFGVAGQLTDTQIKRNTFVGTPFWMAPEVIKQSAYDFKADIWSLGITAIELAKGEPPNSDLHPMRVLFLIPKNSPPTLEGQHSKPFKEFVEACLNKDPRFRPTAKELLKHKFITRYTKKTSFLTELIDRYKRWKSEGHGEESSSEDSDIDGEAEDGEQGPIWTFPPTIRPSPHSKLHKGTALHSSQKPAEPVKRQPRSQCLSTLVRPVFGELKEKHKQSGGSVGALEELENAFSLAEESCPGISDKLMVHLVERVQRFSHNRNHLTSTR

GIST882 = assay: Antiproliferative activity against human GIST882 cells harboring c-KIT K642E mutant incubated for 72 hrs by CCK8 assay; assay type: functional; conditions: GIST882, 72 h
Summary of the method: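 Adherent GIST cells seeded at 1.5-5 × 10^4 cells/mL and left overnight at 37 °C, 5% CO2. Medium then replaced with medium holding serial compound dilutions; 72 h incubation. Viability by CCK-8, absorbance at 450 nm, normalized to DMSO control; GI50 from dose-response fit.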

[11] = tested on: Mast/stem cell growth factor receptor Kit (Homo sapiens), P10721 [UNDEFINED MUTATION]; assay: Inhibition of c-KIT 560 to 578 deletion/T670I double mutant in human GISTT1 cells assessed as reduction in AKT phosphorylation at S473 residue at 0.1 uM to 3 uM after 1 hr by Western blot analysis; assay type: cell-based
Sequence of Mast/stem cell growth factor receptor Kit (Homo sapiens), P10721 [UNDEFINED MUTATION] (P10721 whole entry, looked up, stated change not applied): as the sequence (P10721 whole entry V559G, the tested form may be a part) above, with G559V counted along it
Summary of the method: (§2)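 Serial compound dilutions applied for 1 h to GIST-T1, GIST-T1-T670I (CRISPR/Cas9 T670I knock-in, clone confirmed by Sanger sequencing) or GIST-5R cells in DMEM with 10% FBS. Cells then lysed and phospho-proteins detected by standard Western blotting.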

[12] = tested on: Mast/stem cell growth factor receptor Kit (Homo sapiens), P10721 [UNDEFINED MUTATION]; assay: Inhibition of c-KIT 560 to 578 deletion/T670I double mutant in human GISTT1 cells assessed as reduction in S6 phosphorylation at S235/S236 residue at 0.1 uM to 3 uM after 1 hr by Western blot analysis; assay type: cell-based; summary of the method: as §2
[13] = tested on: Mast/stem cell growth factor receptor Kit (Homo sapiens), P10721 [UNDEFINED MUTATION]; assay: Inhibition of c-KIT 560 to 578 deletion mutant in human GISTT1 cells assessed as reduction in STAT3 phosphorylation at 0.1 uM to 3 uM after 1 hr by Western blot analysis; assay type: cell-based; summary of the method: as §2
GISTT1 = assay: Induction of apoptosis in human GISTT1 cells harboring c-KIT 560 to 578 deletion/T670I double mutant assessed as increase in cleaved caspase level after 24 hrs by Western blot analysis; assay type: functional, cell-based
Homo sapiens = organism: Homo sapiens; assay: Induction of cell cycle arrest in human GIST5R cells harboring 560 to 578 deletion/T670I double mutant after 24 hrs; assay type: functional, cell-based
[14] = MRT (0 to infinity) in Sprague-Dawley rat at 1 mg/kg, iv measured after 2 to 720 mins by LC-tandem mass spectrometry analysis; assay type: ADME, organism-based; conditions: in vivo
Summary of the method: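 Male Sprague–Dawley rats (190-210 g), fasted 12 h, given 1 mg/kg i.v. or 10 mg/kg p.o. in DMSO/5% glucose water (1:9). Blood sampled at 2–720 min (i.v.) or 5–720 min (p.o.). Plasma proteins precipitated with methanol using caffeine internal standard, then LC-MS/MS. Noncompartmental analysis; F = AUC0-∞ ratio corrected for dose; triplicate ±SD.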

[15] = Apparent volume of distribution in Sprague-Dawley rat at 10 mg/kg, po measured after 5 to 720 mins by LC-tandem mass spectrometry analysis; assay type: ADME, organism-based; conditions: in vivo
Summary of the method: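 Male Sprague-Dawley rats (190-210 g), fasted 12 h, randomized into two groups: 1 mg/kg i.v. or 10 mg/kg p.o., both formulated in 10% DMSO/90% of 5% glucose water. Blood sampled at 2-720 min (i.v.) or 5-720 min (p.o.). Plasma protein-precipitated with methanol, caffeine internal standard, LC-MS/MS. Noncompartmental analysis; triplicate, ±SD.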

[16] = Half-life in mouse at 10 mg/kg, po measured after 5 to 720 mins by LC-tandem mass spectrometry analysis; assay type: ADME, organism-based; conditions: in vivo
Summary of the method: (§3)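 Mice dosed 1 mg/kg i.v. or 10 mg/kg p.o.; plasma drug levels by LC-MS/MS, parameters by noncompartmental analysis; values not from triplicate testing.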

[17] = Apparent volume of distribution in mouse at 10 mg/kg, po measured after 5 to 720 mins by LC-tandem mass spectrometry analysis; assay type: ADME, organism-based; conditions: in vivo; summary of the method: as §3

## O=C(CC(=O)Nc1ccc2c(/C=C/c3ccccn3)n[nH]c2c1)Nc1cccc(F)c1
[1]
  GI50 at 72 h: 3970 nM
[2]
  GI50: 26 nM
[3]
  GI50: 265 nM
[4]
  GI50: 6000 nM
[5]
  IC50: 536 nM
[6]
  EC50: 1430 nM
[7]
  EC50: 2050 nM
[8]
  IC50: > 10000 nM
[9]
  IC50: > 10000 nM
[10]
  IC50: > 10000 nM
GIST882
  GI50: 296 nM
[11]
  inhibition: Active
[12]
  inhibition: Active
[13]
  inhibition: inactive
GISTT1
  Activity: Dose-dependent effect
Homo sapiens
  Activity: Dose-dependent effect
[14]
  MRT inf: 6.4 h
[15]
  Vz: 86.8 L/kg
[16]
  half-life: 1.6 h
[17]
  Vz: 19 L/kg
